Measured values: PMC5543507 (Cancer Science, 2017)
Where “and” joins values, the source holds several entries; their conditions need not be identical. Equal values may be shown once. Marks after values point to notes of the source that are not given here.

How the values were obtained:
GLI1 expression [1] = assay: GLI1 expression in normal skin biopsies; format: in vivo, Japanese patients; settings: for Downregulation of GLI1 expression from skin biopsies: steady state (Cycle 1 Day 21 vs screening)
Outline: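 Adults with advanced hematologic malignancies received once-daily oral test compound at 25, 50 or 100 mg in 28-day cycles, after a single lead-in dose on Day −5. Normal skin biopsies were taken at screening and on Cycle 1 Day 21. Expression of Hh pathway-regulated genes was measured relative to baseline, matched to PK sampling where possible, and summarised graphically and descriptively.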

[2] = tested on: select advanced hematologic malignancies; assay: Preliminary clinical activity by disease-specific response criteria; format: in vivo, Japanese patients
Outline: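 Patients aged ≥20 years had refractory, resistant or intolerant MDS, MF, CMML, CML or AML. They took oral test compound once daily at 25, 50 or 100 mg in 28-day cycles, after a lead-in dose on Day −5. Response was judged by disease-specific criteria and summarised with descriptive statistics.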

solid tumors = settings: glasdegib monotherapy; cited from earlier work
[3] = 5–600 mg dose range; cited from earlier work
[4] = Plasma pharmacokinetics after single and multiple oral doses; format: in vivo, Japanese patients; settings: for half-life / AUC(0-inf) / Tmax / Vd/F: human, plasma; for C trough: multiple dose, Cycle 1/Day 21; for C trough / CL/F: geometric mean (geometric %CV); for CL/F: single dose
Outline: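 Dosing was oral, once daily, at 25, 50 or 100 mg (3 + 3 design), with a single lead-in dose on Day −5. Serial blood was drawn on Day −5 and on Cycle 1 Days 1, 8, 15 and 21, then on Day 1 of later cycles. Plasma drug was assayed by a validated method (LLOQ 3.00 ng/mL). Cmax, Tmax and AUC came from noncompartmental analysis.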

[5] = tested on: patients with select advanced myeloid malignancies and solid tumors; settings: phase I dose-escalation study, United States and Italy; cited from earlier work
[6] = tested on: Japanese patients with select advanced hematologic malignancies; assay: Safety: adverse events and dose-limiting toxicities, phase I trial of glasdegib; format: in vivo
Outline: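 Once-daily oral dosing at 25, 50 or 100 mg followed a 3 + 3 design. AEs, serious AEs and laboratory tests were monitored until 28 days after the last dose or until drug-related toxicities resolved, graded by NCI CTCAE v4.0. DLT window: Day −5 to Cycle 1 Day 28. DLTs: grade ≥3 nonhematologic toxicity; myelosuppression lasting ≥42 days; grade ≥3 QTc prolongation (≥501 ms).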

[7] = tested on: leukemic stem cell (LSC) burden in xenograft models; settings: cited from earlier work
GLI1 expression [8] = settings: advanced solid tumors; 80–640 mg; cited from earlier work
hematologic malignancies = settings: cited from earlier work
SMO = settings: preclinical studies; cited from earlier work

For `CN1CC[C@@H](NC(=O)Nc2ccc(C#N)cc2)C[C@@H]1c1nc2ccccc2[nH]1` [glasdegib], the “Downregulation of GLI1 expression from skin biopsies” value (GLI1 expression [1]; 50 mg group) was greater than 80%, the “Downregulation of GLI1 expression from skin biopsies” value (GLI1 expression [1]; 100 mg group) was greater than 80% and the “Marked downregulation of GLI1 expression from skin biopsies” value (GLI1 expression [1]; steady state, 25-mg group) was “not observed”. For the same molecule, the “AML patients achieving stable disease” value ([2]; 25 mg) was 1 patients, the “MDS patients achieving stable disease” value ([2]; 25 mg) was 1 and the “AML patients achieving stable disease” value ([2]; 50 mg) was 1 patients. For the same molecule, the “MDS patients achieving stable disease” value ([2]; 100 mg) was 1, the “AML patients achieving stable disease” value ([2]; 100-mg group) was 2 patients and the “AML patients with morphological complete remission as best response” value ([2]; 100-mg group, 8% of 13) was 1 patient. For the same molecule, the “AML patients achieving stable disease” value ([2]; all dose groups, 31%) was “Four”, the “Patients with prolonged (≥6 months) stabilization of disease” value (solid tumors) was 13% and the “Patients with stable disease” value (solid tumors) was 35%. For the same molecule, the “Dose proportionality of pharmacokinetics” value [3] was “dose‐proportional”, the “Dose proportionality of maximum plasma concentration and exposure” value ([4]; 25–100 mg) was “broadly dose‐proportional” and the half-life ([4]; oral) was 20.7 ± 7.7 h. For the same molecule, the AUC(0-inf) ([4]; po, 25 mg) was 3350 ng·h/mL, the Tmax ([4]; po, 25 mg) was 2 h and the Vd/F ([4]; po, 25 mg) was 165 L. The half-life ([4]; po, 25 mg) was 15.3 h, the AUC(0-inf) ([4]; po, 50 mg) was 9590 ng·h/mL and the Tmax ([4]; po, 50 mg) was 4 h. The Vd/F ([4]; po, 50 mg) was 225 L, the half-life ([4]; po, 50 mg) was 30.3 h and the AUC(0-inf) ([4]; po, 100 mg) was 13100 ng·h/mL. The Tmax ([4]; po, 100 mg) was 2 h, the Vd/F ([4]; po, 100 mg) was 184 L and the half-life ([4]; po, 100 mg) was 17.1 h. For the same molecule, the C trough ([4]; 50 mg q.d.) was 240 (37) ng/mL, the C trough ([4]; 100 mg q.d.) was 343 (35) ng/mL and the CL/F ([4]; 25 mg oral) was 7.47 (68) L/h. The CL/F ([4]; 50 mg oral) was 5.22 (64) L/h, the CL/F ([4]; 100 mg oral) was 7.63 (20) L/h and the Tolerability [5] was “well tolerated”. The “Permanent discontinuation of treatment due to AE” value ([6]; 50 mg group) was 3 patients, the “Permanent discontinuation of treatment due to AE” value ([6]; 100 mg group) was 1 patient and the “Severity of treatment-emergent, treatment-related AE” value ([6]; 9 of 13 patients with treatment-related AE) was 1–3 grade. The “Leukopenia, grade 4 treatment-emergent AE” value ([6]; 13 patients, 8%) was 1 n, the “Neutropenia, grade 4 treatment-emergent AE” value ([6]; 13 patients, 8%) was 1 n and the “Reduced platelet count, grade 4 treatment-emergent AE” value ([6]; 13 patients, 8%) was 1 n. For the same molecule, the “Thrombocytopenia, grade 4 treatment-emergent AE” value ([6]; 13 patients, 8%) was 1 n, the “Anemia, grade 3 treatment-emergent all-causality AE” value ([6]; 13 patients, 15%) was 2 n and the “Hypokalemia, grade 3 treatment-emergent all-causality AE” value ([6]; 13 patients, 15%) was 2 n. The “Thrombocytopenia, grade 3 treatment-emergent all-causality AE” value ([6]; 13 patients, 15%) was 2 n, the “Treatment temporarily discontinued or dose reduced due to a treatment-related AE” value ([6]; 13 patients, 23%, grade 1 muscle cramp, grade 1 dysgeusia, grade 1–3 pyrexia) was 3 patients and the “First-cycle dose-limiting toxicities (DLT)” value ([6]; 13 patients, 25, 50 and 100 mg q.d., Day −5 to Day 28 of Cycle 1) was “No DLT were observed”. For the same molecule, the “Temporary discontinuations for an all-cause AE” value ([6]; 50-mg group) was 1 patient, the “Temporary discontinuations for an all-cause AE” value ([6]; 100-mg group, 23%) was 3 patients and the “Grade 4 or 5 treatment-related adverse events” value ([6]; N = 13) was “No grade 4 or 5 treatment‐related adverse events were reported in this study”. The “Pyrexia, grade 3 treatment-related” value ([6]; N = 13) was “a One patient experienced grade 3 treatment‐related pyrexia”, the “Any adverse event, treatment-emergent all-causality, all grades” value ([6]; N = 13, 25, 50 and 100 mg q.d. oral pooled) was 13 (100.0) n (%) and the “Alopecia, all-causality, all grades” value ([6]; N = 13, all doses pooled) was 4 (30.8) n (%). The “Alopecia, all-causality, ≥Grade 3” value ([6]; N = 13, all doses pooled) was 0 n (%), the “Alopecia, treatment-related, Grade 3” value ([6]; N = 13, all doses pooled) was 0 n (%) and the “Alopecia, treatment-related, all grades” value ([6]; N = 13, all doses pooled) was 4 (30.8) n (%). For the same molecule, the “Any adverse event, treatment-emergent all-causality, ≥Grade 3” value ([6]; N = 13, all doses pooled) was 7 (53.8) n (%), the “Any adverse event, treatment-emergent treatment-related, all grades” value ([6]; N = 13, all doses pooled) was 9 n (%) and 9 (69.2) n (%) and the “Any adverse event, treatment-related, Grade 3” value ([6]; N = 13, all doses pooled) was 1 (7.7) ^a n (%). For the same molecule, the “Blood creatinine phosphokinase increased, all-causality, all grades” value ([6]; N = 13, all doses pooled) was 3 (23.1) n (%), the “Blood creatinine phosphokinase increased, all-causality, ≥Grade 3” value ([6]; N = 13, all doses pooled) was 0 n (%) and the “Blood creatinine phosphokinase increased, treatment-related, Grade 3” value ([6]; N = 13, all doses pooled) was 0 n (%). The “Blood creatinine phosphokinase increased, treatment-related, all grades” value ([6]; N = 13, all doses pooled) was 3 (23.1) n (%), the “Constipation, all-causality, all grades” value ([6]; N = 13, all doses pooled) was 6 (46.2) n (%) and the “Constipation, all-causality, ≥Grade 3” value ([6]; N = 13, all doses pooled) was 0 n (%). The “Constipation, treatment-related, Grade 3” value ([6]; N = 13, all doses pooled) was 0 n (%), the “Constipation, treatment-related, all grades” value ([6]; N = 13, all doses pooled) was 3 (23.1) n (%) and the “Decreased appetite, all-causality, all grades” value ([6]; N = 13, all doses pooled) was 6 (46.2) n (%). For the same molecule, the “Decreased appetite, all-causality, ≥Grade 3” value ([6]; N = 13, all doses pooled) was 0 n (%), the “Decreased appetite, treatment-related, Grade 3” value ([6]; N = 13, all doses pooled) was 0 n (%) and the “Decreased appetite, treatment-related, all grades” value ([6]; N = 13, all doses pooled) was 4 (30.8) n (%). For the same molecule, the “Diarrhea, all-causality, all grades” value ([6]; N = 13, all doses pooled) was 3 (23.1) n (%), the “Diarrhea, all-causality, ≥Grade 3” value ([6]; N = 13, all doses pooled) was 0 n (%) and the “Diarrhea, treatment-related, Grade 3” value ([6]; N = 13, all doses pooled) was 0 n (%). For the same molecule, the “Diarrhea, treatment-related, all grades” value ([6]; N = 13, all doses pooled) was 3 (23.1) n (%), the “Dysgeusia, all-causality, all grades” value ([6]; N = 13, all doses pooled) was 9 (69.2) n (%) and the “Dysgeusia, all-causality, ≥Grade 3” value ([6]; N = 13, all doses pooled) was 0 n (%). For the same molecule, the “Dysgeusia, treatment-related, Grade 3” value ([6]; N = 13, all doses pooled) was 0 n (%), the “Dysgeusia, treatment-related, all grades” value ([6]; N = 13, all doses pooled) was 9 (69.2) n (%) and the “Fatigue, all-causality, all grades” value ([6]; N = 13, all doses pooled) was 3 (23.1) n (%). The “Fatigue, all-causality, ≥Grade 3” value ([6]; N = 13, all doses pooled) was 0 n (%), the “Hypokalemia, all-causality, all grades” value ([6]; N = 13, all doses pooled) was 3 (23.1) n (%) and the “Hypokalemia, all-causality, ≥Grade 3” value ([6]; N = 13, all doses pooled) was 2 (15.4) n (%). For the same molecule, the “Muscle spasms, all-causality, all grades” value ([6]; N = 13, all doses pooled) was 6 (46.2) n (%), the “Muscle spasms, all-causality, ≥Grade 3” value ([6]; N = 13, all doses pooled) was 0 n (%) and the “Muscle spasms, treatment-related, Grade 3” value ([6]; N = 13, all doses pooled) was 0 n (%). The “Muscle spasms, treatment-related, all grades” value ([6]; N = 13, all doses pooled) was 5 (38.5) n (%), the “Pyrexia, all-causality, all grades” value ([6]; N = 13, all doses pooled) was 6 (46.2) n (%) and the “Pyrexia, all-causality, ≥Grade 3” value ([6]; N = 13, all doses pooled) was 1 (7.7) n (%). The “Thrombocytopenia, all-causality, all grades” value ([6]; N = 13, all doses pooled) was 3 (23.1) n (%), the “Thrombocytopenia, all-causality, ≥Grade 3” value ([6]; N = 13, all doses pooled) was 3 (23.1) n (%) and the “Weight decreased, all-causality, all grades” value ([6]; N = 13, all doses pooled) was 3 (23.1) n (%). For the same molecule, the “Weight decreased, all-causality, ≥Grade 3” value ([6]; N = 13, all doses pooled) was 0 n (%), the “Overall safety and tolerability” value ([6]; dose levels tested (25–100 mg)) was “safe and well tolerated” and the Maximum tolerated dose ([6]; doses up to 100 mg q.d.) was “not reached”. For the same molecule, the “Antitumor activity in vivo” value ([7]; preclinical studies) was “significant antitumor activity”, the “Leukemic stem cell (LSC) burden” value ([7]; xenograft models) was “significant reduction” and the “Downregulation of GLI1 expression in surrogate tissue” value (GLI1 expression [8]) was greater than 80%. For the same molecule, the “Patients with some suggestion of clinical activity” value (hematologic malignancies; European and American patients with hematologic malignancies) was 23 of 47, the “Patients with preliminary clinical activity” value (hematologic malignancies; phase I dose-escalation study, United States and Italy) was “approximately half” and the “Inhibition of SMO in vitro” value (SMO) was “inhibited SMO in vitro”.
